This note sets out measurements from ChEMBL document CHEMBL4513216, “Probing the Open Global Health Chemical Diversity Library for Multistage-Active Starting Points for Next-Generation Antimalarials” (ACS Infect Dis, 2020).

A short description of this data set: Toxicity liver stage against HepG2, at 10uM. Set-up: test concentration 10 uM, cell line HepG2-A16-CD81EGFP. In kind it is cell-based. The conditions noted are these: human, HepG2-A16-CD81EGFP cells; read-out: INHIBITION
An outline of the steps: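 Uninfected HepG2-A16-CD81EGFP cells, 3 × 10^3 per well, 1536-well, plated on prespotted compound at 10 μM final, parasite-free screening media added to match infected plates; puromycin 10 μM positive, DMSO 0.5% negative; run in parallel with 48 h PbLuc assay at 37 °C, 5% CO2; viability by CellTiter-Glo luminescence, normalized to controls.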

Molecules are shown by their SMILES.

On to `CCN(C)S(=O)(=O)N(CC)Cc1ccc2c(c1)OCO2`, for which the cytotoxicity at 10 µM was -6.62%.
`Cc1cc(CCC(=O)NCc2nccn2C)ccc1Br`: the cytotoxicity at 10 µM was 2.95%.
Next, `O=C(CC1CC1)N1CCC(O)(CN2CCN(c3ccccc3)CC2)C1` (stereo unspecified): -11.2%.
Regarding `O[C@@H]1CC(CNCC2CC2)(COc2cccnc2)C[C@@H]1O` (stereo partly specified), the cytotoxicity at 10 µM was -2.64%.
Next, `CN(Cc1noc2c1CCCC2)C(=O)Nc1cncc(F)c1`: 2.26%; `CN(CCc1noc(C2CC2)n1)C(=O)C1(N2CCCC2)CCCC1`: -146%.
Next, `C[C@@H]1C[C@@H]2CCN(Cc3ccccn3)C[C@H]2O1`: -75.9%; `Cn1cccc1C(=O)NCc1cnc2n1CCN(c1ccccn1)C2`: -2.74%.
Next, `COCCN1CCCC2(CCN(c3nc(C)nc4ccsc34)C2)C1=O` (stereo unspecified): 10.7%; `O=C(NCCOc1ccc(Cl)cc1)N1CCS(=O)(=O)CC1`: 0.89%; `Cc1nc(Nc2cnccn2)cc(C2CCCN2C2CCOCC2)n1` (stereo unspecified): -17.3%.
For `CCCc1n[nH]c(C2CN(CCn3cccn3)CCO2)n1` (stereo unspecified), the cytotoxicity at 10 µM is -11.3%.
Regarding `Nc1ccnc(N2CCC(c3nccn3CC3CC3)CC2)n1`, the cytotoxicity at 10 µM is -0.0638%.
Next, `COc1ccccc1CC(=O)NCc1ccnc(NC2CC2)c1`: -4.06%.
Consider `CCCc1n[nH]c(C2CN(CCC(F)(F)F)CCO2)n1` (stereo unspecified), for which the cytotoxicity at 10 µM is -13.9%.
As to `O=C(NCc1ccc(F)cc1)N1CCN(CC(O)C2CC2)CC1` (stereo unspecified), the cytotoxicity at 10 µM was 8.88%.
For `Cc1n[nH]c(C)c1CC(=O)N1CC[C@@](C)(O)[C@H](Oc2ccccc2)C1`, the cytotoxicity at 10 µM was 2.85%.
Next, `Cc1cccc2c1nc(CCO)n2-c1ccc(C(=O)N2CCOCC2)o1`: 3.69%; `CCn1cc(CN2CCC(c3[nH]ncc3S(C)(=O)=O)C2)cn1` (stereo unspecified): -2.33%.
For `Cc1ccc(C)c(-n2ccc3nc(N4CCCC4)ncc3c2=O)c1`, the cytotoxicity at 10 µM was determined as 18.6%.
As to `CSCCC(=O)NCc1cc2n(n1)CCCN(C1CCCCC1)C2`, the cytotoxicity at 10 µM stood at 19.9%.
Take `O=C1CCC(=O)c2oc3ccc(Br)cc3c2N1`: the cytotoxicity at 10 µM came to 2.44%.
Next, `Cc1cnc(C(=O)N2CC[C@@H]3CN(c4ncccn4)CCO[C@@H]3C2)cn1`: -75.2%; `Cc1n[nH]c(C)c1CCC(=O)N1CCC(O)(CN2CCOCC2)C1` (stereo unspecified): 3.38%.
Next, `CCC(Oc1ccc(N(C)S(C)(=O)=O)cc1)C(N)=O` (stereo unspecified): -4.18%.
As to `CCC(C)(CC)NC(=O)COc1nn(C)c2nc(C)cc(C)c12`, the cytotoxicity at 10 µM was -6.17%.
Next, `COc1c[nH]c(C(=O)Nc2nc(C)cs2)cc1=O`: -44.4%; `COCCOc1ccnc(-c2noc([C@@H]3CCCN3CC(C)C)n2)c1`: -8.64%; `CCC[C@H]1CN(CCS(C)(=O)=O)C[C@@H]1NC(=O)c1cc(CC)on1`: -2.42%.
In the case of `CC1CCN(c2nccn3c(=O)[nH]nc23)CC1`, the cytotoxicity at 10 µM turned out to be 6.09%.
Next, `CC(C)(C)c1cc(NC(=O)C2COCCO2)n(-c2ccccn2)n1` (stereo unspecified): -3.49%; `CS(=O)(=O)N1CCOCC2(CCN(Cc3ccoc3)CC2)C1`: 2.64%.
Next, `CSC(C)(C)CNC(=O)NC1CCSCC1`: 17.5%.
`Cc1c(C(=O)N2CC(Cc3nccc4ccn(C)c34)C2)cnn1C`: the cytotoxicity at 10 µM was -26.3%.
Turning to `Cc1c(F)cc(C(=O)O)cc1S(=O)(=O)Nc1ccccc1`, the cytotoxicity at 10 µM was -4.54%.
`CS(=O)(=O)N1CCc2sc(C(=O)NCc3ccccc3)cc21`: the cytotoxicity at 10 µM was 0.997%.
For `CCCN1CCN(C(=O)CCn2nc(C(F)(F)F)c(Br)c2C)CC1`, the cytotoxicity at 10 µM was -8.71%.
For the molecule `Cc1c(C(=O)O)nnn1-c1cccc2cccnc12`, the cytotoxicity at 10 µM amounted to 5.31%.
Next, `CCc1cnc(N2CCOC(CCOC)C2)nc1` (stereo unspecified): -3.88%; `O=C(CCc1cccs1)N1CCCCC1Cn1cccn1` (stereo unspecified): 1.54%.
Next, `CNc1nc2cn(Cc3ccc(Cl)cc3)c(=O)c-2c[nH]1`: 8.93%; `Cc1cnn(CC2CCCCN2CC(=O)N(C)Cc2ccc(C)o2)c1` (stereo unspecified): 10.6%.
Next, `Cc1cccc(C)c1OC1CN(C(=O)C2CCN(C(=O)N(C)C)CC2)C1`: 2.69%; `CN1CCO[C@@H]2CN(S(=O)(=O)c3cccs3)CC[C@@H]2C1`: 11.7%.
Take `CN(C)[C@@H]1CN(C(=O)c2cc3ccc(F)cc3[nH]2)C[C@H]1O`: the cytotoxicity at 10 µM amounted to 1.05%.
As for `Cc1cc2c(cc1CNC(Cc1cccs1)c1nccs1)OCO2` (stereo unspecified), the cytotoxicity at 10 µM was found to be 6.76%.
Next, `Cc1nccc([C@@H]2C[C@@H]3CCN(Cc4c(C)noc4C)C[C@H]3O2)n1`: -76.9%; `O=C1NCCN1CCNCC1(O)CCCN(CCC2CCCCC2)C1=O` (stereo unspecified): -1.04%.
With `CCn1ccnc1CN1CCCN(C(=O)c2sccc2C#N)CC1`, the cytotoxicity at 10 µM is -8.08%.
Next, `COc1ccc(CCNC(C)c2ccc3[nH]c(=O)[nH]c3c2)cc1OC` (stereo unspecified): -16.8%.
Next, `CC(=O)N1CCN(c2ccccc2CNc2ccc(C)cn2)CC1`: 11.2%; `CCN1CCN(C(C)CNC(=O)Nc2cnn(CC)c2)CC1` (stereo unspecified): -12.9%; `CN(Cc1ccco1)C(=O)CN1C(=O)c2ccccc2C1=O`: -2.96%.
Next, `CC(C)(C)c1nc(NS(=O)(=O)c2cccc(F)c2)no1`: -10.8%.
Take `c1cc2c(cc1CN1C[C@@H]3COC[C@@H](N4CCCC4)[C@@H]3C1)OCO2`: the cytotoxicity at 10 µM was determined as 4.62%.
Regarding `CCC(O)CN1CCN(C(=O)c2csc(COC)n2)CC1` (stereo unspecified), the cytotoxicity at 10 µM stood at 7.72%.
Next, `O=C(O)c1ccc2c(c1)C1(CCCCC1)CN2C(=O)c1cccs1`: 3.01%; `O=C(NC1CCCC1)[C@@H]1C[C@@H]2CCN(Cc3ccoc3)C[C@H]2O1`: -110%; `CC(C)Cc1noc(CN2CCOCC2)n1`: -2.27%.
Next, `CNc1nc(CNC(=O)Nc2cc(Cl)ccc2F)cs1`: -6.95%; `CC(O)(CCc1ccccc1)CNC(=O)c1ccc(F)cc1` (stereo unspecified): -70.3%.
Next, `CNS(=O)(=O)CCCN1CCCC1c1noc(C)n1` (stereo unspecified): -4.38%.
For the molecule `COc1ccccc1C1Cn2c(C)cnc2CN1Cc1c[nH]nc1C` (stereo unspecified), the cytotoxicity at 10 µM is 2.79%.
Turning to `CC(C)c1cc(C(=O)N2CCN(c3ccc(F)c(Cl)c3)CC2)n(C)n1`, the cytotoxicity at 10 µM is 19.7%.
Consider `Cc1cnc2c(S(=O)(=O)NC3CCS(=O)(=O)C3)cccc2c1` (stereo unspecified), for which the cytotoxicity at 10 µM is -2.28%.
With `CC(O)CNC(=O)c1nc(Cc2c(Cl)cccc2Cl)no1` (stereo unspecified), the cytotoxicity at 10 µM came to 3%.
Next, `O=C(Nc1ccc2c(c1)OCCO2)c1ccc(=O)[nH]n1`: 18.1%; `COc1ccc(OC)c(C(C)Nc2nc3c(C)nn(C)c3c(=O)n2C)c1` (stereo unspecified): -15%.
Next, `CC(C)(O)c1cn(C2CCN(C(=O)CCC3CCCC3)CC2)nn1`: 1.2%; `COc1ccc(NC2(C(=O)N3CCn4cncc4C3)CCCC2)cc1`: 7.42%.
Next, `C1CN(Cc2noc(C3CC3)n2)CCN(Cc2nnc(C3CC3)o2)C1`: -10.9%.
Consider `Fc1cccc(Cl)c1CNCCOc1ccccn1`, for which the cytotoxicity at 10 µM is -11.4%.
As to `Cc1cc(=O)c(C(=O)N2CCC(C(O)Cc3ccccc3)CC2)c(C)[nH]1` (stereo unspecified), the cytotoxicity at 10 µM came to 12.2%.
Next, `Cc1cnn(C2CCCN(C(=O)c3ccc4c(c3)CCC4)C2)c1` (stereo unspecified): -4.81%; `CC(C)Oc1ncc(C(=O)N2CCc3ccc(O)cc3C2)cc1Cl`: 1.61%; `Fc1cnc(N2CC3(CCN(CC4CC4)C3)C2)nc1`: -2.73%.
Consider `Cc1cc(-c2cnc(N3CCCCCC3)nc2-c2cccnc2C)on1`, for which the cytotoxicity at 10 µM is -8.75%.
Take `Cc1ccc(CN(C)C(=O)CCNS(=O)(=O)c2cccnc2)cc1`: the cytotoxicity at 10 µM was -10.6%.
Turning to `CC1(c2ccc(Br)cc2)CC(=O)N(CC(N)=O)C1=O` (stereo unspecified), the cytotoxicity at 10 µM stood at 2.05%.
Consider `O=C(c1ccco1)N1CCC12CCN(c1ncc(F)cn1)CC2`, for which the cytotoxicity at 10 µM is -1.3%.
Next, `COc1cc(C(=O)N(Cc2cccs2)C2CC2)cc2c1OCCO2`: 8.45%; `NC(=O)Nc1cccc(C(=O)N(Cc2ccncc2)C2CC2)c1`: -2.34%; `Cc1cc(NCc2ccccc2)nc2[nH]nc(N)c12`: -44%.
Take `Cc1ccc(C2(CN(C)Cc3c(C)nn(C)c3C)CCNCC2)nc1`: the cytotoxicity at 10 µM is -0.44%.
Next, `CCOCCC(=O)N1CCCN(c2ccccc2C)CC1`: -7.68%.
Consider `COc1cccc(CN2CC(O)CN(C(=O)C3CC3)CC2=O)c1OC` (stereo unspecified), for which the cytotoxicity at 10 µM is -11.3%.
On to `Cc1csc(C(Cc2ccsc2)NC(=O)c2cc(=O)n(C)c(=O)n2C)n1` (stereo unspecified), for which the cytotoxicity at 10 µM was -12.3%.
Next, `Cc1ccc(C(=O)NS(=O)(=O)c2ccccc2C)c(=O)[nH]1`: -8.48%; `O=C(CCC(=O)N1CCc2[nH]c3ccccc3c2C1)NCc1ccco1`: 3.59%.
Next, `COc1ccc(C(C)N2CCC(NS(C)(=O)=O)CC2)cc1Cl` (stereo unspecified): -41.2%; `CCN(C)S(=O)(=O)NCC(C)(O)c1ccsc1` (stereo unspecified): 1.83%.
Next, `Cc1nc(-c2ccnc(N3CCNCC3)n2)no1`: 2.63%; `CC(=O)CSc1nnc2n1N=CN(c1cccc(Cl)c1)C2`: 1.05%.
As to `COc1cccc2ccc(CN3CCN(c4ncccc4C)CC3)nc12`, the cytotoxicity at 10 µM is -5.21%.
Next, `CCCOC1CCCN(c2ncnc3c2CCN(C(=O)C2CC2)C3)C1` (stereo unspecified): 4.84%; `CS(=O)(=O)N1CCCC12CCCN(C(=O)c1ccc3[nH]ccc3c1)C2` (stereo unspecified): -140%.
